These results are taken from ChEMBL document CHEMBL1137433, “Synthesis and antibacterial evaluation of ureides of Baylis-Hillman derivatives” (2006).

Common to all, as to type: functional
The test system of one experiment is Staphylococcus aureus. The experiment in a line: Antibacterial activity against Staphylococcus aureus. A digest of the protocol:
(§1)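 Broth microdilution MIC in Mueller Hinton broth, 96-well plates. Strains from departmental collection, kept on nutrient agar slants at 37 °C, purity checked before testing. Starting inoculum 1–5 · 10³ cells/ml. Plates incubated 24 h at 37 °C in a moist chamber, then absorbance read at 492 nm. MIC taken as 90% growth inhibition relative to growth control.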

In the next experiment the test system is Enterococcus faecalis. The experiment in a line: Antibacterial activity against Streptococcus faecalis. The method, boiled down: as §1
The test system of a further experiment is Klebsiella pneumoniae. The experiment is described as follows: Antibacterial activity against Klebsiella pneumoniae. The method, boiled down:
as §1

The test system of the next experiment is Escherichia coli. The experiment in a line: Antibacterial activity against Escherichia coli. The method, boiled down:
as §1

The next experiment deals with Pseudomonas aeruginosa. The experiment is described as follows: Antibacterial activity against Pseudomonas aeruginosa. A digest of the protocol: as §1

≈ marks a conversion by molar mass, not a printed value.

For the compound `N#C/C(=C/c1ccc(Cl)c(Cl)c1)CNC(=O)Nc1ccc(Cl)c(Cl)c1`, the minimum inhibitory concentration (MIC) in the experiment on Staphylococcus aureus worked out at 1.56 µg/mL (≈ 3.76 µM); against Enterococcus faecalis, 1.56 µg/mL (≈ 3.76 µM); in the experiment with Klebsiella pneumoniae it was 1.56 µg/mL (≈ 3.76 µM); against Escherichia coli, 0.78 µg/mL (≈ 1.88 µM); against Pseudomonas aeruginosa, 50 µg/mL (≈ 120 µM).
For the compound `COC(c1ccccc1)C1CN(Cc2ccccc2)C(=O)N(c2ccc(Cl)c(Cl)c2)C1=N` (stereo not given), the minimum inhibitory concentration (MIC) in the experiment on Staphylococcus aureus turned out to be 1.56 µg/mL (≈ 3.33 µM); in the experiment on Enterococcus faecalis it was 3.12 µg/mL (≈ 6.66 µM); in the experiment on Klebsiella pneumoniae it was 3.12 µg/mL (≈ 6.66 µM); against Escherichia coli, 1.56 µg/mL (≈ 3.33 µM); in the experiment on Pseudomonas aeruginosa it was 50 µg/mL (≈ 107 µM).
On to `N#C/C(=C/c1ccccc1Cl)CNC(=O)Nc1ccc(Cl)c(Cl)c1`, for which the MIC is over 50 µg/mL with Staphylococcus aureus; over 50 µg/mL in the experiment with Enterococcus faecalis; over 50 µg/mL against Klebsiella pneumoniae; 1.56 µg/mL (≈ 4.1 µM) in the experiment with Escherichia coli; over 50 µg/mL against Pseudomonas aeruginosa.
With `Cc1ccc(-n2c(=O)[nH]cc(Cc3ccc(Cl)c(Cl)c3)c2=N)cc1Cl`, the MIC against Staphylococcus aureus is over 50 µg/mL; with Enterococcus faecalis, 50 µg/mL (≈ 127 µM); with Klebsiella pneumoniae, 50 µg/mL (≈ 127 µM); against Escherichia coli it was over 50 µg/mL; against Pseudomonas aeruginosa it was over 50 µg/mL.
Take `N#CC(CN(Cc1ccccc1)C(=O)Nc1ccc(Cl)cc1)C(O)c1ccccc1` (stereo not given): the MIC in the experiment with Staphylococcus aureus was determined as 25 µg/mL (≈ 59.5 µM); in the experiment on Enterococcus faecalis it was 50 µg/mL (≈ 119 µM); against Klebsiella pneumoniae, 50 µg/mL (≈ 119 µM); in the experiment with Escherichia coli it was 12.5 µg/mL (≈ 29.8 µM); with Pseudomonas aeruginosa it was 50 µg/mL (≈ 119 µM).
For the compound `N#C/C(=C/c1ccccc1Cl)CNC(=O)Nc1ccc(Cl)cc1Cl`, the minimal inhibitory concentration (MIC) against Staphylococcus aureus, against Enterococcus faecalis, in the experiment with Klebsiella pneumoniae, in the experiment on Escherichia coli and against Pseudomonas aeruginosa was over 50 µg/mL in each case.
Take `Cc1ccc(NC(=O)NC/C(C#N)=C\c2ccc(Cl)c(Cl)c2)cc1Cl`: the minimal inhibitory concentration (MIC) in the experiment on Staphylococcus aureus, in the experiment on Enterococcus faecalis, in the experiment with Klebsiella pneumoniae, in the experiment with Escherichia coli and in the experiment with Pseudomonas aeruginosa was over 50 µg/mL each time.
Regarding `N=c1c(Cc2ccc(Cl)c(Cl)c2)c[nH]c(=O)n1-c1ccc(Cl)c(Cl)c1`, the minimum inhibitory concentration (MIC) amounted to 25 µg/mL (≈ 60.2 µM) with Staphylococcus aureus; 25 µg/mL (≈ 60.2 µM) in the experiment with Enterococcus faecalis; 50 µg/mL (≈ 120 µM) in the experiment on Klebsiella pneumoniae; 25 µg/mL (≈ 60.2 µM) in the experiment with Escherichia coli; 50 µg/mL (≈ 120 µM) in the experiment on Pseudomonas aeruginosa.
As to `N=c1c(Cc2cccs2)c[nH]c(=O)n1-c1ccc(Cl)cc1Cl`, the MIC against Staphylococcus aureus is over 50 µg/mL; in the experiment with Enterococcus faecalis, over 50 µg/mL; with Klebsiella pneumoniae it was over 50 µg/mL; in the experiment on Escherichia coli, 50 µg/mL (≈ 142 µM); against Pseudomonas aeruginosa, over 50 µg/mL.
With `Cc1ccc(NC(=O)NC/C(C#N)=C\c2ccccc2Cl)cc1Cl`, the minimum inhibitory concentration (MIC) in the experiment on Staphylococcus aureus, against Enterococcus faecalis, against Klebsiella pneumoniae, with Escherichia coli and against Pseudomonas aeruginosa was over 50 µg/mL each time.
Take `N=c1c(Cc2ccccc2Cl)c[nH]c(=O)n1-c1ccc(Cl)cc1`: the minimum inhibitory concentration (MIC) against Staphylococcus aureus, against Enterococcus faecalis, in the experiment on Klebsiella pneumoniae, in the experiment on Escherichia coli and in the experiment on Pseudomonas aeruginosa was over 50 µg/mL in each case.
Consider `Nc1c(Cc2ccccc2Cl)cnc(=S)n1-c1ccccc1`, for which the MIC is over 50 µg/mL against Staphylococcus aureus; 25 µg/mL (≈ 76.3 µM) against Enterococcus faecalis; over 50 µg/mL in the experiment on Klebsiella pneumoniae; over 50 µg/mL in the experiment on Escherichia coli; over 50 µg/mL with Pseudomonas aeruginosa.
Take `N#C/C(=C/c1ccc(Cl)c(Cl)c1)CNC(=O)Nc1ccc(Cl)cc1Cl`: the minimum inhibitory concentration (MIC) with Staphylococcus aureus was over 50 µg/mL; with Enterococcus faecalis, over 50 µg/mL; in the experiment on Klebsiella pneumoniae, over 50 µg/mL; against Escherichia coli it was 6.25 µg/mL (≈ 15.1 µM); in the experiment on Pseudomonas aeruginosa it was over 50 µg/mL.
For `Nc1c(Cc2ccccc2)cnc(=S)n1-c1ccccc1`, the MIC against Staphylococcus aureus, against Enterococcus faecalis, in the experiment on Klebsiella pneumoniae, against Escherichia coli and against Pseudomonas aeruginosa was over 50 µg/mL each time.
With `N#CC(CNC(=O)Nc1ccc(Cl)cc1Cl)C(O)c1ccccc1` (stereo not given), the minimum inhibitory concentration (MIC) against Staphylococcus aureus, against Enterococcus faecalis, in the experiment with Klebsiella pneumoniae, with Escherichia coli and in the experiment with Pseudomonas aeruginosa was over 50 µg/mL in each case.
For the compound `N#C/C(=C/c1ccccc1)CNC(=O)Nc1ccc(Cl)cc1Cl`, the minimum inhibitory concentration (MIC) in the experiment on Staphylococcus aureus was over 50 µg/mL; against Enterococcus faecalis, over 50 µg/mL; against Klebsiella pneumoniae, over 50 µg/mL; against Escherichia coli it was 50 µg/mL (≈ 144 µM); against Pseudomonas aeruginosa, over 50 µg/mL.
`CCn1cc(C(=O)O)c(=O)c2cc(F)c(N3CCNCC3)cc21` [NORFLOXACIN]: the MIC in the experiment on Staphylococcus aureus was determined as 0.3 µg/mL (≈ 0.939 µM); in the experiment on Enterococcus faecalis it was 0.78 µg/mL (≈ 2.44 µM); in the experiment on Klebsiella pneumoniae, 0.36 µg/mL (≈ 1.13 µM); in the experiment with Escherichia coli, 0.36 µg/mL (≈ 1.13 µM); in the experiment on Pseudomonas aeruginosa, 0.78 µg/mL (≈ 2.44 µM).
As to `CCOc1ccc(NC(=O)N(Cc2ccccc2)CC(C#N)C(O)c2ccccc2Cl)cc1` (stereo not given), the MIC against Staphylococcus aureus, against Enterococcus faecalis, with Klebsiella pneumoniae, in the experiment with Escherichia coli and in the experiment on Pseudomonas aeruginosa was over 50 µg/mL each time.
`N=c1c(Cc2cccs2)c[nH]c(=O)n1-c1ccc(Cl)cc1`: the minimal inhibitory concentration (MIC) against Staphylococcus aureus, with Enterococcus faecalis, in the experiment on Klebsiella pneumoniae, against Escherichia coli and with Pseudomonas aeruginosa was over 50 µg/mL in each case.
GENTAMICIN SULFATE: the MIC against Staphylococcus aureus stood at 6.25 µg/mL; in the experiment with Enterococcus faecalis it was 0.78 µg/mL; in the experiment on Klebsiella pneumoniae, 0.78 µg/mL; against Escherichia coli, 0.02 µg/mL; in the experiment with Pseudomonas aeruginosa it was 25 µg/mL.
`N#C/C(=C/c1ccccc1)CNC(=S)Nc1ccccc1`: the minimal inhibitory concentration (MIC) against Staphylococcus aureus, in the experiment on Enterococcus faecalis, with Klebsiella pneumoniae, against Escherichia coli and in the experiment on Pseudomonas aeruginosa was 50 µg/mL (≈ 170 µM) in each case.
As to `N=C1CCNC(=O)N1c1ccc(Cl)cc1Cl`, the minimal inhibitory concentration (MIC) in the experiment on Staphylococcus aureus is 50 µg/mL (≈ 194 µM); against Enterococcus faecalis it was 50 µg/mL (≈ 194 µM); against Klebsiella pneumoniae, 50 µg/mL (≈ 194 µM); against Escherichia coli, 25 µg/mL (≈ 96.9 µM); against Pseudomonas aeruginosa, 50 µg/mL (≈ 194 µM).
Consider `N=c1c(Cc2ccc(Cl)c(Cl)c2)c[nH]c(=O)n1-c1ccc(Cl)cc1Cl`, for which the MIC worked out at 3.12 µg/mL (≈ 7.52 µM) with Staphylococcus aureus; 3.12 µg/mL (≈ 7.52 µM) against Enterococcus faecalis; 3.12 µg/mL (≈ 7.52 µM) in the experiment on Klebsiella pneumoniae; 3.12 µg/mL (≈ 7.52 µM) against Escherichia coli; 25 µg/mL (≈ 60.2 µM) in the experiment on Pseudomonas aeruginosa.
As for `N#C/C(=C/c1ccccc1)CNC(=O)Nc1ccc(Cl)c(Cl)c1`, the minimum inhibitory concentration (MIC) with Staphylococcus aureus, in the experiment on Enterococcus faecalis, against Klebsiella pneumoniae, against Escherichia coli and in the experiment with Pseudomonas aeruginosa was over 50 µg/mL in each case.

For orientation: MIC means the smallest concentration in the dilution series that meets the test's criterion for growth inhibition. A lower MIC goes with inhibition by little substance.
